Test [1] addresses T1, RhoGDIα (Homo sapiens, UniProt P52565).
T1 sequence (P52565 1-204): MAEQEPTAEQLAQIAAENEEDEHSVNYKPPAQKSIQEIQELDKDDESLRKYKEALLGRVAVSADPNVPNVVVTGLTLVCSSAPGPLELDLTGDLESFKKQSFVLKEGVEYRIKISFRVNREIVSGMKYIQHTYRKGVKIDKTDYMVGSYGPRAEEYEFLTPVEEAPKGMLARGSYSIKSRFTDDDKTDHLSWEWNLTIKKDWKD
Put plainly: Photo-affinity labeling of RhoGDIα with azialcohols, LC-MSMS. Type of test: binding.

Test [2] addresses T1, RhoGDIα. Type of test: binding. Put shortly:
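For n-alkanols, halothane was equilibrated first, then alkanol titrated from stocks while emission at 330 nm was tracked; buffer-only additions controlled for halothane evaporation. For AGGC (0–300 µM), 30 min preincubation ±1 mM halothane in gas-tight syringes, then dilution into cuvette. Recovery […] fitted by Hill-type equation (EC50, Fmax, h).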

Test [3] concerns the target T1, RhoGDIα. The class given is binding. Put shortly: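 RhoGDIα at 500 nM in 2.8 mL Buffer B (pH 7.5 Tris) in screw-top sealed cuvette with minimal headspace; halothane 0–800 µM; 60 min at room temperature. Steady-state tryptophan emission spectra, excitation 295 nm. Quenching taken as FQ/F0, averaging >10 points at the emission maximum. Fitted to Eq. 1 for Kd, h and maximal quenching.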
This is another data set of the same source.

The target in test [4] is T2, RhoGDIα–Cdc42 complex (Homo sapiens, UniProt P52565).
T2 sequence (P52565 1-204): T1 sequence (P52565 1-204)
The class given is biochemical. As to conditions: for effect on association of Cdc42 with membranes (Req,Cdc42) / Cdc42–RhoGDIα Dissociation h: with EDTA and GMPPNP; for Cdc42–RhoGDIα Dissociation h: fit to Eq. 6. The procedure, abridged: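 SPR on L1 chip at 25°C. Running buffer 10 mM HEPES pH 7.4, 150 mM NaCl. Surface cleaned with 10 mM CHAPS; POPC/POPS (4:1) 100 nm LUV captured at 5 µL/min for 15 min; conditioned with 10 mM glycine pH 1.5 and 10 mM NaOH. RhoGDIα–Cdc42 complex typically 0.5 µM in Buffer A with 50 µM GMPPNP and n-alkanol. 14.3 mM EDTA initiated exchange and dissociation. Req from first-order fits versus complex concentration.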

The target of test [5] is Cdc42 (Homo sapiens, UniProt P60953). Particulars: 50 mM (results not shown).
Cdc42, sequence (P60953 whole entry): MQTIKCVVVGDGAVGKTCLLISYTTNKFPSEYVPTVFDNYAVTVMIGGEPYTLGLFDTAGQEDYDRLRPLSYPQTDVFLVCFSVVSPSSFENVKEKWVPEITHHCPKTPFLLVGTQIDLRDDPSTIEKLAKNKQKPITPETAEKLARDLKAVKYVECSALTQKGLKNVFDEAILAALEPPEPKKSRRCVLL
Setting [6] is: read-out: Halothane Binding EC50, 0.2 mM halothane, RhoGDIα 500 nM, fit to Eq. 2.
Where [7] appears, read: read-out: Halothane Binding KI, 0.2 mM halothane, calculated using Eq. 3.

Where two headings read alike, the source gives them in different places.

For `CC1(CCO)N=N1` [3-azibutanol], the “Lowest 3-azialcohol concentration where photoincorporation was detected” value in test [1] (AGGC +) is on record as 100 µM. Further, in test [1] (AGGC –), the “Residue photolabeled / photolabeled peptide” value is listed as “Photolabeled peptide not detected”.

As for `CCCCCC1(CCO)N=N1` [3-azioctanol], the “Lowest 3-azialcohol concentration where photoincorporation was detected” value in test [1] (AGGC +) and in test [1] (AGGC –) was 10 µM in each case. Besides, the “photolabeling of E193” value in test [1] (at levels up to 1 mM) was “not photolabeled”.

For orientation: Ki means a measure of affinity in units of concentration, obtained from inhibition or displacement. Take `CC(=O)N[C@@H](CSC/C=C(\C)CC/C=C(\C)CC/C=C(\C)CCC=C(C)C)C(=O)O` [AGGC, N-acetyl geranylgeranyl cysteine]: the “effect on RhoGDIα tryptophan fluorescence in the absence of halothane” value in test [2] (control without halothane (results not shown)) is “unaffected”. In addition, the Ki in test [2] (read-out: KI for the displacement of halothane, from EC50 by Eq. 3) was determined as 0.01 mM.

The Kd is the constant that tells how readily two partners part at equilibrium. A low value points to higher affinity. In test [3], `FC(F)(F)C(Cl)Br` (stereo not shown) [halothane, 2-bromo-2-chloro-1,1,1-trifluoroethane] yielded a Kd of 0.147 ± 0.007 mM. Moreover, the “blue shift in the emission maxima” value in test [3] (dose dependent, halothane 0–800 µM) is recorded as ~ 2 nm. Besides, the “Hill coefficient h for halothane binding” value in test [3] (fit to Eq. 1) turned out to be 0.91±0.2. Moreover, the “plateau tryptophan fluorescence intensity, of the original signal” value in test [3] (halothane 0–800 µM) is ~ 30%.

On to `CCCCCCCO` [n-heptanol], for which, in test [4], the “effect on association of Cdc42 with membranes (Req,Cdc42)” value is reported as “unaffected”. Besides, the “effect on halothane-induced tryptophan quenching” value in test [2] (0.2 mM halothane) is recorded as “negligible effects”.

Turning to `CCCCCCO` [n-hexanol], in test [4], the “effect on association of Cdc42 with membranes (Req,Cdc42)” value is “unaffected”. In test [2] (0.2 mM halothane), the “effect on halothane-induced tryptophan quenching” value is “did not reach saturation within the concentration range used”.

A word on the EC50: it is the concentration at which the effect is half-maximal. Regarding `CCO` [n=2, ethanol], in test [4], the “Cdc42–RhoGDIα Dissociation h” value came out at 1.2 ± 0.2. Moreover, in test [2] (0.2 mM halothane, fit to Eq. 2), the “Halothane Binding h” value is 1.4 ± 0.4. In test [2] (setting [6]), the 50% effective concentration (EC50) was 100 ± 58 mM. Besides, the Ki in test [2] (setting [7]) was 42 ± 24 mM.

In the case of `CCCO` [n=3], in test [2] (0.2 mM halothane, fit to Eq. 2), the “Halothane Binding Fmax” value was found to be 40 ± 9 and the “Halothane Binding h” value was determined as 1.2 ± 0.2. In addition, the concentration for a half-maximal effect (EC50) in test [2] (setting [6]) turned out to be 48 ± 4.5 mM. Further, in test [2] (setting [7]), the inhibition constant Ki is 20 ± 2 mM.

With `CCCCO` [n=4, n-butanol], the “effect on association of Cdc42 with membranes” value in test [4] (in the absence of EDTA and GMPPNP) is listed as “negligible effects”. In test [4], the “Cdc42–RhoGDIα Dissociation h” value worked out at 1.5 ± 0.3. The “Fmax for displacement of halothane” value is on record as 0.55 ± 0.06 in test [2] (0.1 mM halothane), 0.59 ± 0.04 in test [2] (0.2 mM halothane), 0.59 ± 0.05 in test [2] (0.5 mM halothane) and 0.65 ± 0.08 in test [2] (1.0 mM halothane). Further, the “h for displacement of halothane” value in test [2] (0.1 mM halothane) amounted to 1.0 ± 0.4; in test [2] (0.2 mM halothane), 1.1 ± 0.2; in test [2] (0.5 mM halothane) it was 1.0 ± 0.1; in test [2] (1.0 mM halothane), 1.2 ± 0.2. Also, in test [2] (0.2 mM halothane, fit to Eq. 2), the “Halothane Binding Fmax” value amounted to 51 ± 4. For the same compound, the “Halothane Binding h” value in test [2] (0.2 mM halothane, fit to Eq. 2) was 1.1 ± 0.1. Moreover, the Hill coefficient h in test [2] (independent of halothane concentration or chain length) was ~ 1. The EC50 in test [2] (read-out: EC50 for displacement of halothane, 0.1 mM halothane) stood at 3 ± 1 mM; in test [2] (read-out: EC50 for displacement of halothane, 0.2 mM halothane) it was 11 ± 3 mM; in test [2] (read-out: EC50 for displacement of halothane, 0.5 mM halothane), 22 ± 5 mM; in test [2] (read-out: EC50 for displacement of halothane, 1.0 mM halothane) it was 52 ± 8 mM; in test [2] (setting [6]), 10 ± 3 mM. Besides, the Ki in test [2] (setting [7]) was 4.2 ± 1.2 mM. Besides, in test [5], the “effect on rate and extent of exchange of MANT-GDP for GDP” value is on record as “neither the rate nor the extent of exchange of MANT-GDP for GDP were affected”.

These data come from PMC4556268 (Biochemistry, 2008).
